SMILES strings stand for the structures. Calls of active or inactive are those of the source. The rule behind the calls is not given here.

Among the data in ChEMBL document CHEMBL1955735, “Tea catechins and flavonoids from the leaves of Camellia sinensis inhibit yeast alcohol dehydrogenase” (Bioorg Med Chem, 2012) are Activity, inhibition and IC50 values, retold here.

Assay [1] can be described thus: Activation of aldehyde dehydrogenase.
A short description of assay [2]: Inhibition of aldehyde dehydrogenase.
Assay [3] is described as follows: Inhibition of Saccharomyces cerevisiae alcohol dehydrogenase measured every 5 mins for 2 hrs by spectrophotometry. Summed up: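 Yeast ADH in a microplate. DMSO sample stocks were serially diluted in 10 mM PBS pH 7.4 and combined with ethanol (25% in PBS) and β-NAD⁺ (1.87 mM in PBS), both as added solutions. The mix was equilibrated 5 min at 24 °C, then ADH (1180 unit/L solution) was added and incubated 2 h at 24 °C. NADH was read at A340 every 5 min. IC50 was the concentration halving NADH versus the PBS control at 2 h. Run in triplicate, with disulfiram as positive control.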

The subject of assay [4] is Radical scavenging activity. The experiment in a line: Antioxidant activity assessed as DPPH radical scavenging activity after 30 mins by spectrophotometry. Type of assay: functional. Summed up:
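Microplate DPPH assay: 30 min incubation at room temperature, then absorbance read at 517 nm. IC50 is the concentration giving a 50% drop in absorbance relative to the DPPH control solution.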
A general note: The DPPH test is a chemical assay of radical scavenging.

The term IC50 denotes the point on the concentration scale where inhibition reaches its midpoint. For the compound `O=c1c(O[C@@H]2O[C@H](CO)[C@@H](O)[C@H](O)[C@H]2O)c(-c2cc(O)c(O)c(O)c2)oc2cc(O)cc(O)c12`, the outcome in assay [1] was inactive. Besides, the inhibition result in assay [2] was “inactive”. Moreover, the IC50 in assay [3] was 19.9 µM; in assay [4], 28 µM.

In the case of `COc1cc(C(=O)O[C@@H]2Cc3c(O)cc(O)cc3O[C@@H]2c2ccc(O)c(O)c2)cc(O)c1O`, the result in assay [1] was inactive. Moreover, in assay [2], the inhibition entry was “inactive”. Further, the half-maximal inhibitory concentration (IC50) is 44.1 µM in assay [3] and 10.8 µM in assay [4].

As for `O=C(O[C@@H]1Cc2c(O)cc(O)cc2O[C@@H]1c1ccc(O)cc1)c1cc(O)c(O)c(O)c1`, in assay [1], the outcome was inactive. In assay [2], the inhibition entry was “inactive”. For the same compound, the IC50 in assay [3] came out at 44.3 µM; in assay [4], 2.8 µM.

For `O=C(/C=C\c1ccc(O)cc1)O[C@@H]1Cc2c(O)cc(O)cc2O[C@@H]1c1cc(O)c(O)c(O)c1`, in assay [1], the result was inactive. In addition, the inhibition entry in assay [2] was “inactive”. Also, the results for the 50% inhibitory concentration (IC50) in assay [3] and in assay [4] were 22.1 µM and 26.4 µM, respectively.

Turning to `C[C@@H]1O[C@@H](OC[C@H]2O[C@@H](Oc3c(-c4ccc(O)c(O)c4)oc4cc(O)cc(O)c4c3=O)[C@H](O)[C@@H](O)[C@@H]2O)[C@H](O)[C@H](O[C@@H]2O[C@H](CO)[C@@H](O)[C@H](O)[C@H]2O)[C@H]1O`, the result in assay [1] was inactive. For the same compound, the inhibition entry in assay [2] is “inactive”. For the same compound, the IC50 in assay [3] was 19.7 µM; in assay [4], 7.7 µM.

Turning to `C[C@@H]1O[C@@H](OC[C@H]2O[C@@H](Oc3c(-c4ccc(O)c(O)c4)oc4cc(O)cc(O)c4c3=O)[C@H](O)[C@@H](O)[C@H]2O)[C@H](O)[C@H](O[C@@H]2O[C@H](CO)[C@@H](O)[C@H](O)[C@H]2O)[C@H]1O`, in assay [1], the result was inactive. In assay [2], the inhibition entry is “inactive”. In addition, the IC50 was determined as 41 µM in assay [3] and 30.1 µM in assay [4].

Regarding `C[C@@H]1O[C@@H](OC[C@H]2O[C@@H](Oc3c(-c4ccc(O)cc4)oc4cc(O)cc(O)c4c3=O)[C@H](O)[C@@H](O)[C@H]2O)[C@H](O)[C@H](O[C@@H]2O[C@H](CO)[C@@H](O)[C@H](O)[C@H]2O)[C@H]1O`, the result in assay [1] was inactive. Besides, the inhibition entry in assay [2] is “inactive”. In addition, the concentration for half-maximal inhibition (IC50) in assay [3] was 17.6 µM; in assay [4], over 100 µM.

Regarding `O=C(/C=C/c1ccc(O)cc1)O[C@@H]1Cc2c(O)cc(O)cc2O[C@@H]1c1cc(O)c(O)c(O)c1`, in assay [1], the result was inactive. Moreover, in assay [2], the inhibition result is “inactive”. In addition, the IC50 in assay [3] stood at 8 µM; in assay [4], 43.8 µM.

Turning to `O=c1c(O[C@@H]2O[C@H](CO)[C@H](O)[C@H](O)[C@H]2O)c(-c2cc(O)c(O)c(O)c2)oc2cc(O)cc(O)c12`, the result in assay [1] was inactive. Also, in assay [2], the inhibition result is “inactive”. For the same compound, the IC50 in assay [3] stood at 18.2 µM; in assay [4], 3.5 µM.

Take `Cc1c(C)c2c(c(C)c1O)CC[C@@](C)(CCC[C@H](C)CCC[C@H](C)CCCC(C)C)O2` [ALPHA-TOCOPHEROL]: the IC50 in assay [4] was found to be 11.4 µM.

`Cn1c(=O)c2c(ncn2C)n(C)c1=O` [CAFFEINE]: the outcome in assay [1] was inactive. Besides, the inhibition result in assay [2] was “inactive”. Also, the 50% inhibitory concentration (IC50) in assay [3] was 197 µM; in assay [4], over 100 µM.

With `C[C@@H]1O[C@@H](OC[C@H]2O[C@@H](Oc3c(-c4ccc(O)c(O)c4)oc4cc(O)cc(O)c4c3=O)[C@H](OC(=O)/C=C/c3ccc(O)cc3)[C@@H](O[C@@H]3OC[C@H](O)[C@H](O)[C@H]3O)[C@@H]2O)[C@H](O)[C@H](O[C@@H]2O[C@H](CO)[C@@H](O)[C@H](O)[C@H]2O)[C@H]1O` [CAMELLIQUERCETISIDE A], in assay [1], the outcome was inactive. In assay [2], the inhibition entry is “inactive”. Besides, the IC50 in assay [3] was found to be 17.3 µM; in assay [4] it was 19.8 µM.

Turning to `C[C@@H]1O[C@@H](OC[C@H]2O[C@@H](Oc3c(-c4ccc(O)c(O)c4)oc4cc(O)cc(O)c4c3=O)[C@H](OC(=O)/C=C/c3ccc(O)cc3)[C@@H](O)[C@@H]2O)[C@H](O)[C@H](O[C@@H]2O[C@H](CO)[C@@H](O)[C@H](O)[C@H]2O)[C@H]1O` [CAMELLIQUERCETISIDE B], the outcome in assay [1] was inactive. Also, in assay [2], the inhibition entry was “inactive”. Also, the half-inhibitory concentration (IC50) in assay [3] was 13.7 µM; in assay [4], 22 µM.

Regarding `C[C@@H]1O[C@@H](OC[C@H]2O[C@@H](Oc3c(-c4ccc(O)c(O)c4)oc4cc(O)cc(O)c4c3=O)[C@H](OC(=O)/C=C/c3ccc(O)cc3)[C@@H](O[C@@H]3OC[C@H](O)[C@H](O)[C@H]3O)[C@@H]2O)[C@H](O)[C@H](O)[C@H]1O` [CAMELLIQUERCETISIDE C], in assay [1], the outcome was inactive. In assay [2], the inhibition entry was “inactive”. In addition, the IC50 was 46.7 µM in assay [3] and 31.9 µM in assay [4].

As for `C[C@@H]1O[C@@H](OC[C@H]2O[C@@H](Oc3c(-c4ccc(O)c(O)c4)oc4cc(O)cc(O)c4c3=O)[C@H](OC(=O)/C=C/c3ccc(O)cc3)[C@@H](O)[C@@H]2O)[C@H](O)[C@H](O)[C@H]1O` [CAMELLIQUERCETISIDE D], in assay [1], the outcome was inactive. The inhibition entry in assay [2] was “inactive”. Also, the values for the IC50 in assay [3] and in assay [4] were 41.5 µM and 29.2 µM, respectively.

In the case of `Oc1cc(O)c2c(c1)O[C@H](c1ccc(O)c(O)c1)[C@@H](O)C2` [CIANIDANOL], the outcome in assay [1] was inactive. Also, the inhibition result in assay [2] was “inactive”. The half-maximal inhibitory concentration (IC50) was determined as 21.1 µM in assay [3] and 4.3 µM in assay [4].

As for `CCN(CC)C(=S)SSC(=S)N(CC)CC` [DISULFIRAM], in assay [3], the midpoint of inhibition, the IC50, lay at 248 µM.

In the case of `O=C(O[C@@H]1Cc2c(O)cc(O)cc2O[C@@H]1c1ccc(O)c(O)c1)c1cc(O)c(O)c(O)c1` [EPICATECHIN GALLATE], the result in assay [1] was inactive. The inhibition entry in assay [2] was “inactive”. Besides, the IC50 in assay [3] amounted to 65.5 µM; in assay [4] it was 1.5 µM.

Consider `Oc1cc(O)c2c(c1)O[C@H](c1cc(O)c(O)c(O)c1)[C@H](O)C2` [EPIGALLOCATECHIN], for which the outcome in assay [1] was inactive. In assay [2], the inhibition entry was “inactive”. Also, the values for the half-inhibitory concentration (IC50) in assay [3] and in assay [4] were 16.5 µM and 16.2 µM, respectively.

Turning to `O=C(O[C@@H]1Cc2c(O)cc(O)cc2O[C@@H]1c1cc(O)c(O)c(O)c1)c1cc(O)c(O)c(O)c1` [EPIGALOCATECHIN GALLATE], the outcome in assay [1] was inactive. The inhibition result in assay [2] was “inactive”. The values for the IC50 in assay [3] and in assay [4] were 42.8 µM and 8.3 µM, respectively.

For the compound `C[C@@H]1O[C@@H](OC[C@H]2O[C@@H](Oc3c(-c4ccc(O)cc4)oc4cc(O)cc(O)c4c3=O)[C@H](O)[C@@H](O)[C@@H]2O)[C@H](O)[C@H](O)[C@H]1O` [NICOTIFLOROSIDE], the result in assay [1] was inactive. The inhibition result in assay [2] was “inactive”. Moreover, the concentration for half-maximal inhibition (IC50) was 40.4 µM in assay [3] and over 100 µM in assay [4].

With `O=c1c(O[C@@H]2O[C@H](CO)[C@H](O)[C@H](O)[C@H]2O)c(-c2ccc(O)cc2)oc2cc(O)cc(O)c12` [TRIFOLIN], in assay [1], the outcome was inactive. Besides, in assay [2], the inhibition entry is “inactive”. For the same compound, the half-maximal inhibitory concentration (IC50) in assay [3] is 70.3 µM; in assay [4], over 100 µM.
